pIC50: −log10 of the molar value.
What was measured:
[1] = target: T1, 17-beta-hydroxysteroid dehydrogenase type 3 (Rattus norvegicus) (UniProt O54939); assay: Inhibition of 17beta-HSD3 in rat testes microsomal fraction using [14C]-4-androstene-3,17-dione as substrate assessed as testosterone formation at 0.1 uM after 2 hrs by thin layer chromatography; assay type: microsomes; settings: Testis
T1 sequence (whole entry): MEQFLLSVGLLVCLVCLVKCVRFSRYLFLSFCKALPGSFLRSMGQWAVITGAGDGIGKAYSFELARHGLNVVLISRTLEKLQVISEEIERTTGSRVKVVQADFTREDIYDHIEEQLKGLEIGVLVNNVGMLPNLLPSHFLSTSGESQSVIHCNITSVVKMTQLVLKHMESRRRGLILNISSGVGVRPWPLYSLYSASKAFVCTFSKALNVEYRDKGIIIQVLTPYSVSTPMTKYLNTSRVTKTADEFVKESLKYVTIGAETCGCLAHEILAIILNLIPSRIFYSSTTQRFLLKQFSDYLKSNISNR
Procedure, shortened: (§1)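 Rat testis microsomes supplying 17β-HSD3, converting [14C]-4-androstene-3,17-dione (50 nM) into testosterone. Inhibition of this transformation is measured at a fixed inhibitor concentration and expressed as mean ± SD of triplicate.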

[2] = target: T1, 17-beta-hydroxysteroid dehydrogenase type 3 (Rattus norvegicus); assay: Inhibition of 17beta-HSD3 in rat testes microsomal fraction using [14C]-4-androstene-3,17-dione as substrate assessed as testosterone formation at 1 uM after 2 hrs by thin layer chromatography; assay type: microsomes; settings: Testis; procedure, shortened: as §1
[3] = target: T2, 17-beta-hydroxysteroid dehydrogenase type 3 (Rattus norvegicus, UniProt O54939); assay: Inhibition of 17beta-HSD3 in rat testes microsomal fraction using [14C]-4-androstene-3,17-dione as substrate assessed as testosterone formation after 2 hrs by thin layer chromatography
T2 sequence (O54939 whole entry): T1 sequence (whole entry)
Procedure, shortened: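 Rat testis microsomal fraction as 17β-HSD3 source, converting [14C]-Δ4-dione (50 nM) to [14C]-testosterone. Activity is plotted against log inhibitor concentration. IC50 is fitted from the inhibition curves. Values are mean ± SD of triplicates.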

SMILES | inhibition [1] [%] | inhibition [2] [%] | pIC50 [3]
C[C@]12CC[C@]3(CN[C@@H](Cc4ccccc4)C(=O)O3)C[C@@H]1CC[C@@H]1[C@@H]2CC[C@]2(C)C(=O)CC[C@@H]12 | 48.8 | 92 | 7.66
CC1CN(S(=O)(=O)c2ccccc2C(F)(F)F)C(C)CN1C[C@@]1(O)CC[C@@]2(C)[C@@H](CC[C@@H]3[C@@H]2CC[C@]2(C)C(=O)CC[C@@H]32)C1 (stereo partly specified) | 47.3 | – | 7.85
C[C@]12CC[C@@]3(C[C@@H]1CC[C@@H]1[C@@H]2CC[C@]2(C)C(=O)CC[C@@H]12)CN(Cc1ccccc1)[C@H](Cc1ccccc1)C(=O)O3 | 25.6 | 87.3 | –
O=C1OC2(CCCCC2)CN(Cc2ccccc2)[C@H]1Cc1ccccc1 | 24.2 | 24.3 | –
O=C1OC2(CCCCC2)CN[C@H]1Cc1ccccc1 | 6.2 | 19.5 | –
C[C@]12CC[C@]3(CN[C@H](Cc4ccccc4)C(=O)O3)C[C@@H]1CC[C@@H]1[C@@H]2CC[C@]2(C)C(=O)CC[C@@H]12 | 18.5 | 63.2 | –
C[C@]12CC[C@@]3(C[C@@H]1CC[C@@H]1[C@@H]2CC[C@]2(C)C(=O)CC[C@@H]12)CN(Cc1ccccc1)[C@@H](Cc1ccccc1)C(=O)O3 | 58.2 | 90.4 | 7.24

— ChEMBL document CHEMBL3085755, “Synthesis of 3-spiromorpholinone androsterone derivatives as inhibitors of 17β-hydroxysteroid dehydrogenase type 3” (Bioorg Med Chem Lett, 2013)
